# Laboratory results published in ChEMBL document CHEMBL1137637, “Quinuclidine derivatives as potential antiparasitics” (Antimicrob Agents Chemother, 2007).
# What was measured:
# [1] = system: Leishmania amazonensis; test: Inhibition of sterol biosynthesis in Leishmania mexicana amazonensis promastigotes assessed as reduction in endogenous 5-dehydro episterol level at 3 uM after 96 hrs by gas-liquid chromatography; format: functional; design: scale not given: the % may be the effect or the level left
# How it was run: (§1)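 L. mexicana promastigotes exposed to compound for 96 h. Total lipids extracted and neutral sterols separated from polar lipids by silicic acid column chromatography. Sterols analysed by TLC and by quantitative capillary gas-liquid chromatography with mass spectrometry. Composition expressed as mass % of free sterols, compared with untreated control.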
# [2] = target: T1, Farnesyltransferase, putative (Trypanosoma cruzi (strain CL Brener), UniProt Q4CXF7); test: Inhibition of Trypanosoma cruzi squalene synthase
# T1 sequence (Q4CXF7 whole entry): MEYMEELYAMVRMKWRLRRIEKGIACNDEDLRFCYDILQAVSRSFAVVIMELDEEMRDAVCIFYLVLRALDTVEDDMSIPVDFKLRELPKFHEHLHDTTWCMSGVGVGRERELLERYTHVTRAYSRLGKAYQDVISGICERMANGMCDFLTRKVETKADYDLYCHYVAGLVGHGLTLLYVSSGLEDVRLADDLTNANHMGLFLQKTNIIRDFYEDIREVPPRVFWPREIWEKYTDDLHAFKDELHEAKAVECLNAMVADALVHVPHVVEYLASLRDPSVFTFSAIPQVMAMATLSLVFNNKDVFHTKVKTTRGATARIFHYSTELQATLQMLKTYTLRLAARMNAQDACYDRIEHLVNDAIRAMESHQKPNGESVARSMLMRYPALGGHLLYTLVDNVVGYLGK
# [3] = target: T2, Farnesyltransferase, putative (Leishmania major, UniProt Q4Q5W4); test: Inhibition of Leishmania major recombinant squalene synthase expressed in Escherichia coli by liquid scintillation counter
# T2 sequence (Q4Q5W4 whole entry): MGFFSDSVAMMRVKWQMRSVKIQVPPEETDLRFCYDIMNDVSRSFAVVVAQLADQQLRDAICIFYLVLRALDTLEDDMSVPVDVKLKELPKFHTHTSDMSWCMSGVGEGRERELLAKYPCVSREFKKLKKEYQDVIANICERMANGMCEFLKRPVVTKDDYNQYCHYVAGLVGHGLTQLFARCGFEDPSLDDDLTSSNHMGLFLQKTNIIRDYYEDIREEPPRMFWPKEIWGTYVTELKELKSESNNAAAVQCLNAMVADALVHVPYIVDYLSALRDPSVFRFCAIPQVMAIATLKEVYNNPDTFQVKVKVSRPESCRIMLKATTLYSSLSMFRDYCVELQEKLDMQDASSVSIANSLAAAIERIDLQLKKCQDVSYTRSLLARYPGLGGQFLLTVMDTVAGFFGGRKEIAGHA
# How it was run: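 Soluble E. coli extract expressing L. major SQS truncated by 16 N-terminal and 40 C-terminal residues. Buffer: 50 mM phosphate pH 7.4, 20 mM MgCl2, 5 mM CHAPS, 1% Tween 80, 10 mM DTT, BSA, 0.25 mM NADPH, and a glucose-6-phosphate/G6PDH regenerating system. Substrate 0.5 μM radiolabelled farnesyl pyrophosphate. Squalene band counted by scintillation. IC50 from hyperbolic plot of five concentrations in duplicate, usually run twice.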
# [4] = Inhibition of Leishmania mexicana squalene synthase
# [5] = system: Leishmania amazonensis; test: Inhibition of sterol biosynthesis in Leishmania mexicana amazonensis promastigotes assessed as reduction in exogenous cholesterol level at 1 uM after 96 hrs by gas-liquid chromatography; format: functional; design: scale not given: the % may be the effect or the level left; how it was run: as §1
# [6] = system: Leishmania amazonensis; test: Inhibition of sterol biosynthesis in Leishmania mexicana amazonensis promastigotes assessed as reduction in endogenous episterol level at 1 uM after 96 hrs by gas-liquid chromatography; format: functional; design: scale not given: the % may be the effect or the level left; how it was run: as §1
# [7] = system: Leishmania amazonensis; test: Inhibition of sterol biosynthesis in Leishmania mexicana amazonensis promastigotes assessed as reduction in exogenous cholesterol level at 3 uM after 96 hrs by gas-liquid chromatography; format: functional; design: scale not given: the % may be the effect or the level left; how it was run: as §1
# [8] = system: Leishmania amazonensis; test: Inhibition of sterol biosynthesis in Leishmania mexicana amazonensis promastigotes assessed as reduction in endogenous 5-dehydro episterol level at 1 uM after 96 hrs by gas-liquid chromatography; format: functional; design: scale not given: the % may be the effect or the level left; how it was run: as §1
# [9] = system: Leishmania amazonensis; test: Inhibition of sterol biosynthesis in Leishmania mexicana amazonensis promastigotes assessed as reduction in endogenous episterol level at 3 uM after 96 hrs by gas-liquid chromatography; format: functional; design: scale not given: the % may be the effect or the level left; how it was run: as §1
smiles,measurement,setting,value
OC1(c2ccc(-c3ccccc3)cc2)CN2CCC1CC2 (centres undefined),Activity,[1],39.6%
same,Ki,[2],62 nM
same,IC50,[3],13 nM
same,Ki,[4],12 nM
same,Activity,[5],17.5%
same,Activity,[6],16.8%
same,Activity,[7],39.6%
same,Activity,[8],65.7%
same,Activity,[9],20.8%
